Assay results taken from PubChem BioAssay AID1217 (Sanford-Burnham Center for Chemical Genomics, 2008).
Out of some 190,000 compounds screened, about 1,300 (0.68%) were called active.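 The calls were made as follows: active = primary screen inhibition at 20 µM above a set limit (cut at about 50% in these data); inactive = the rest.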 Many of the other results were omitted from the sample, so actives are more common in it than they were.

Tested on: diaphorase (Clostridium kluyveri)
Assay: compounds blocking diaphorase resazurin reduction – biochemical, uHTS, resorufin fluorescence, counter-screen for diaphorase-coupled primary assays, primary screen (AID 1217);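 also: plate controls were DMSO with full reaction for no effect and wells lacking NADH for full effect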
Conditions: diaphorase resazurin-to-resorufin fluorescence, NADH, 16 min; at 20 µM; hits give high values; bacterial (C. kluyveri) enzyme, not human
Procedure, shortened: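 material = Clostridium kluyveri diaphorase enzyme | amount = 0.14 U/mL diaphorase, enzyme working solution | schedule = incubation 16 min, room temperature | detection = fluorescence of resorufin formed from resazurin, Ex 544/Em 590 nm | benchmarks = positive control minus NADH, DMSO neutral control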

Structure (SMILES)	inhibition
O=C(OCc1cc(Cl)ccc1OC(F)F)c1cccnc1	10.6% (inactive)
COc1ccc(CNC(=O)CN(Cc2ccc(Cl)cc2)S(C)(=O)=O)cc1	12.3% (inactive)
COC(=O)c1ccc(C(=O)OC)c(NC(=S)N2CCN(c3ccc(F)cc3)CC2)c1	11.5% (inactive)
Cc1nc(-c2ccc(Cl)cc2)sc1C(=O)CBr	52.6% (active)
Cc1cccc(N2CCC(NCc3c(C(=O)N4CCCCC4)nc4c(C)cccn34)CC2)c1	-5.4% (inactive)
CC(=O)C1=C(O)C(=O)N(c2cccnc2)C1c1ccc([N+](=O)[O-])cc1 (stereo not given)	9.5% (inactive)
Cc1[nH]n(-c2ccc(Cl)cc2)c(=O)c1/C=N/n1c(C)nc2ccccc2c1=O	-6.7% (inactive)
O=C(Cc1cccs1)Nc1nnc(SCc2ccc(F)cc2)s1	11.1% (inactive)
Oc1c(CN2CCN(c3ccc(F)cc3)CC2)cc(Cl)c2cccnc12	14.9% (inactive)
COc1cc(N/C=C2\CC(=O)NC(C)=C2C#N)cc(OC)c1OC	51.1% (active)
O=C(N/N=C/c1ccc(O)c(O)c1)C1c2ccccc2Oc2ccccc21	37.6% (inactive)
c1ccc(-c2cc3c(NCC4COc5ccccc5O4)ncnc3s2)cc1 (stereo not given)	14.4% (inactive)
Cc1ccc(SCC(=O)c2sc(-c3ccccc3)nc2C)cc1	20.1% (inactive)
CCC(C)(C)N=C(NC#N)Nc1cccnc1	59.6% (active)
N/C(=N\OC(=O)Cc1ccccc1[N+](=O)[O-])c1ccc(Br)cc1	23.2% (inactive)
C=CCN1C(=O)C(O)(CC(=O)c2ccc(Cl)cc2)c2ccccc21 (stereo not given)	20% (inactive)
C/C(=C\c1ccco1)C1Nc2cccc3cccc(c23)N1	69.5% (active)
COc1ccc(Nc2nc(N)nc(CSC(=S)N3CCC(C)CC3)n2)cc1	28.1% (inactive)
O=C(Cn1nnc(-c2ccccc2)n1)NCc1ccc2c(c1)OCO2	-5.8% (inactive)
CCSC1=NCCN1S(=O)(=O)c1ccc(F)cc1	-9.8% (inactive)
COCCCNC(=O)Cn1c(=O)n(Cc2ccccc2Cl)c(=O)c2cc(OC)c(OC)cc21	9.4% (inactive)
O=C(O)c1cccc(S(=O)(=O)Nc2ccc(O)cc2Sc2nc3ccccc3s2)c1	7.5% (inactive)
Cc1ccc(-c2n[nH]c(=S)n2/N=C/c2cc3c(cc2[N+](=O)[O-])OCO3)cc1	69.3% (active)
COc1cccc(NC(=O)c2ccc(S(=O)(=O)N(C)C)cc2)c1	5.6% (inactive)

Structure (SMILES)	inhibition
Cc1cc2c(cc1C)[n+](C)cn2CC(O)COCC1CC=CCC1 (stereo not given)	1.5% (inactive)
CCCCCC(=O)Nc1ccc(C(=O)N/N=C/c2ccc([N+](=O)[O-])cc2)cc1	4.9% (inactive)
CCc1cc(C(N)=O)c(NC(=O)c2ccc(OC)cc2)s1	21.1% (inactive)
O=C1CCCC2=C1C(c1cccs1)CC(=O)N2c1ccc(F)cc1 (stereo not given)	6.3% (inactive)
O=C(CCN1CCN(c2ccccc2)CC1)NNC(=S)Nc1ccccc1	20.6% (inactive)
CCc1ccc(NC2Nc3cc(C)nn3S2)cc1 (stereo not given)	8.9% (inactive)
OCCC1CN(Cc2cccc(OC3CCCC3)c2)CCN1Cc1ccsc1 (stereo not given)	8.6% (inactive)
FC(F)(F)c1cccc(N/N=C/c2ccccc2)c1	23.2% (inactive)
CCCCN(C)C(=O)c1ccc2c(c1)N(CC)C(=O)c1ccccc1S2(=O)=O	4.6% (inactive)
c1ccc(-c2nnc3n2NC(c2ccc4c(c2)OCO4)S3)cc1 (stereo not given)	50% (active)
Cc1nccn1CC(=O)N/N=C/c1ccc(O)c(O)c1	50.4% (active)
CN1CCN(C(=O)C2=C[C@H](c3ccc4c(c3)OCO4)C[C@H](OCc3ccc(CO)cc3)O2)CC1	5.9% (inactive)
O=C(CCc1ccccc1)NNC(=O)c1ccc(Br)cc1	-5.7% (inactive)
Cc1ccc(NC(=O)c2sc3nc(N)c(C#N)cc3c2N)cc1	18.4% (inactive)
O=c1[nH]c(=S)[nH]c2[nH]c(=S)[nH]c12	87.4% (active)
CC(C)CCN1CCN(Cc2cn[nH]c2C2CCCCC2)CC1CCO (stereo not given)	8.8% (inactive)
Cc1ccccc1N/N=C/c1ccc(N2CCOCC2)cc1	13.9% (inactive)
O=C(CCN1C(=O)c2ccccc2C1=O)NCCCn1ccnc1	-0.3% (inactive)
CCN(C(=O)COC(=O)c1ccc(COc2ccc3c(C)cc(=O)oc3c2)cc1)C1CCS(=O)(=O)C1 (stereo not given)	0.7% (inactive)
Cc1nn(C)c(Oc2ccccc2)c1[N+](=O)[O-]	13.6% (inactive)
COCCn1nnnc1C(c1cc2ccc(OC)cc2[nH]c1=O)N1CCc2ccccc2C1 (stereo not given)	52.1% (active)
CCOc1ccc2[nH]c(=O)c(C(c3nnnn3CCOC)N3CCOCC3)cc2c1 (stereo not given)	5.8% (inactive)
COc1ccc(-c2csc(Nc3ccc(O)cc3)n2)cc1	-2.2% (inactive)
CCN1CCN(C(c2cccnc2)c2cc(Cl)c3cccnc3c2O)CC1 (stereo not given)	54.7% (active)

Structure (SMILES)	inhibition
CCC1CCCCN1C(=O)CSc1nc2c(c(=O)n(C)c(=O)n2C)n1C (stereo not given)	6.8% (inactive)
COc1cccc(CN(C)CC(=O)Nc2ccccc2C(=O)Nc2ccccc2)c1	26.6% (inactive)
CC1CCC2(CC1)NC(=O)N(Cc1nnc(-c3cccs3)o1)C2=O (stereo not given)	8.2% (inactive)
N#C/C=C(/c1ccc(F)cc1)N1CCOCC1	20.9% (inactive)
OC(COCc1ccco1)CN1CCN(c2ccccc2)CC1 (stereo not given)	3.1% (inactive)
O=C(COC(=O)c1cc([N+](=O)[O-])ccc1NCc1ccccc1)NC1CCCCC1	3% (inactive)
N#Cc1c(-c2ccc(F)cc2)cc(C2CC2)nc1SCC(=O)c1cccs1	12.8% (inactive)
O=C(Nc1cc(N2CCOCC2)ncn1)NC1(C(F)(F)F)Oc2ccc(Cl)cc2O1 (stereo not given)	62.6% (active)
Cc1c(CN2CCCC(C(=O)c3cccc(Cl)c3)C2)c(=O)n(-c2ccccc2)n1C (stereo not given)	15.1% (inactive)
Cc1cccc(OP(=O)(Nc2c(C)n(C)n(-c3ccccc3)c2=O)Oc2cccc(C)c2)c1	14.1% (inactive)
c1coc(-c2nc3nc4ccccc4n3nc2-c2ccco2)c1	57.8% (active)
CCOC(=O)C1(S(=O)(=O)c2ccccc2)CCN(Cc2ccccc2)CC1	16.8% (inactive)
O=C(COC(=O)c1ccccc1SCC(=O)NC1CCCCC1)NC1CCCCC1	3.2% (inactive)
COc1cccc(-c2ccc(C#N)c(SCC(=O)NCCc3ccc(Cl)cc3)n2)c1	7% (inactive)
CN(c1ccc(C(=O)NCc2ccccn2)cc1)S(C)(=O)=O	5.3% (inactive)
CC(=O)n1cc([C@@H]2C=C(C(=O)N3CCN(Cc4ccc5c(c4)OCO5)CC3)O[C@H](OCc3ccc(CO)cc3)C2)c2ccccc21	53.6% (active)
CCc1cccc(NC(=O)CCNS(=O)(=O)c2cccc3nonc23)c1	6.4% (inactive)
CC(C)(C)SCCNC(=O)c1cccc([N+](=O)[O-])c1	1.8% (inactive)
COc1cccc(NC(=S)N(Cc2ccc(C)cc2)Cc2ccccn2)c1	3.1% (inactive)
Cc1ccc(CNC(=O)Cn2c(=O)c3sccc3n(Cc3cccc([N+](=O)[O-])c3)c2=O)cc1	-2.4% (inactive)
COC(=O)c1ccc(/C=N\n2c(C)nnc2C)cc1	-6.4% (inactive)
Cc1nn2c3ccccc3nc2n(C)c1=O	15.5% (inactive)
Cc1cccc(C)c1NC(=O)CSc1nnc(-c2ccccc2)n1Cc1ccc2c(c1)OCO2	-6.5% (inactive)
Cc1cc(C)c2c(n1)sc1c(=O)n(-c3ccccc3)c(=O)[nH]c12	59.3% (active)

Structure (SMILES)	inhibition
Cc1nc2sc(C(=O)c3ccccc3)c(N)c2c2c1CCCC2	28.7% (inactive)
Cn1ncc2c(NNC(=O)Cc3cccc4ccccc34)ncnc21	8.6% (inactive)
O=C(CSc1nc2ccccc2[nH]1)Nc1nc(-c2ccccc2)c(-c2ccccc2)o1	12.3% (inactive)
Cc1cccc(NC(=O)Nc2ccc3c(c2)OCO3)n1	18.3% (inactive)
CCOc1cccc(C(=O)Nc2cccnc2)c1	-6.7% (inactive)
CC1=CC(C)(C)N(C(=O)CSc2nnc(-c3ccccc3)o2)c2ccc(C)cc21	6.9% (inactive)
C/C(=N\N1CCN(Cc2ccc(C)cc2)CC1)c1ccco1	3.3% (inactive)
COc1cccc(C(=O)Oc2cc(C)[nH]c(=O)c2[N+](=O)[O-])c1	15.4% (inactive)
Cc1ccc(NS(=O)(=O)c2ccc(C)c(NC(=O)COc3ccc4ccccc4c3)c2)c(C)c1	30.9% (inactive)
Cn1c(=O)c([N+](=O)[O-])c(Oc2ccccc2)c2ccccc21	82.2% (active)
CCc1ccc(NC(=O)Cn2nc(C)c([N+](=O)[O-])c2C)cc1	12.1% (inactive)
O=C(CSc1nnc(-c2cccnc2)n1Cc1ccco1)c1ccc(Cl)cc1	16.4% (inactive)
Cc1noc(/C=C/c2ccco2)c1S(=O)(=O)N1CCC(C(=O)Nc2ccc(Cl)cn2)CC1	14.1% (inactive)
S=C(Nc1ccc2c(c1)OCO2)N1CCCC1	3.4% (inactive)
Cc1cccc(NC(=O)c2sc3nc4c(c(-c5ccco5)c3c2N)CCC4)c1	61.2% (active)
O=C(CSc1ncn[nH]1)Nc1ccnc2ccccc12	-2.2% (inactive)
O=c1[nH]c2ccccc2n2c(-c3ccccc3)nnc12	66.5% (active)
CN(C)CCN=c1cc(-c2ccccc2)oc2ccc(Cl)cc12	-1.4% (inactive)
COc1ccc(C(=O)N/N=c2\oc3ccccc3cc2C(N)=O)cc1	75.5% (active)
N#C/C(=C\C1=C(N2CCOCC2)C(=C\c2ccccc2)/CC1)C(=O)Nc1ccccc1F	28.4% (inactive)
COc1cc2c(cc1OC)C(=O)NCC(C)(C)O2	-1.5% (inactive)
CN(C(=O)CSc1nnc(Nc2ccccc2)s1)C1CCS(=O)(=O)C1 (stereo not given)	15% (inactive)
CN(C)NC(=O)C(NC(=O)c1ccc(N)cc1)C12CC3CC(CC(C3)C1)C2 (stereo not given)	4.7% (inactive)
